Experiment [1] deals with Neuronal acetylcholine receptor. The experiment is described as follows: Binding affinity against Nicotinic Acetylcholine Receptor was determined by measuring the displacement of [3H]cytisine from a preparation of whole rat brain. Put shortly: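 Displacement of the radioligand [3H]-(-)-cytisine from a whole rat brain preparation, which mainly labels the α4β2 receptor subtype. The procedure follows a previously published method.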

Experiment [2] relates to K177 cell line. Put plainly: Maximum efficacy relative to 100(uM) (S)-nicotine for cell preparations containing alpha4-beta2 K177 cells. In kind it is functional, Homo sapiens.
Experiment [3] deals with IMR-32. Put plainly: Maximum efficacy relative to 100(uM) (S)-nicotine for cell preparations containing alpha3-betaX IMR32 cells. The class given is functional, Homo sapiens.
For experiment [4], the system named is IMR-32. Put plainly: Ability to stimulate Rb+ efflux from human IMR-32 cell preparations containing human alpha3-betaX receptors. In kind it is functional, cell-based.
Experiment [5] has as its system K177 cell line. Put plainly: Ability to stimulate Rb+ efflux from human K177 cell preparations containing human alpha4-beta2 receptors. In kind it is functional, cell-based.
The subject of a further experiment is IMR-32 (Homo sapiens). Put plainly: Ability to stimulate Rb+ efflux from human IMR-32 cell preparations containing human alpha3-betaX receptors.

For the compound `CN1CC[C@@H]1COc1cccnc1`, in experiment [1], the Ki (in general, a measure of affinity in units of concentration, obtained from inhibition or displacement) came out at 3.5 nM. The Max in the experiment with K177 cell line [2] was 103%; in the experiment on IMR-32 [3] it was 39%. In addition, the EC50 (as a rule, the midpoint of the concentration-response curve) worked out at 38000 nM in the experiment on IMR-32 [4] and 35000 nM in the experiment with K177 cell line [5] (Homo sapiens, K177).
The like results for `CN1CC[C@H]1COc1cccnc1` were, in that order, 0.45 nM, 116%, 74%, 30000 nM and 3700 nM.
Regarding `c1cncc(OC[C@@H]2CCN2)c1`, the Max in the experiment with K177 cell line [2] came out at 163%; in the experiment with IMR-32 [3], 113%. Moreover, the EC50 in the experiment with IMR-32 [4] was determined as 700 nM; with K177 cell line [5] (Homo sapiens, K177), 680 nM.
Take `CN1CCC[C@@H]1COc1cccnc1`: in experiment [1], the affinity corresponds to a Ki of 19.7 nM. In addition, the Max with K177 cell line [2] is below 10%; in the experiment on IMR-32 [3], below 20%. The values for the IC50 in the experiment with IMR-32 [4] and in the experiment with K177 cell line [5] were 54000 nM and 110000 nM, respectively.
As to `CN1CCC[C@H]1c1cccnc1` [NICOTINE], the Max with IMR-32 [3] and with IMR-32 (Homo sapiens) was 100% throughout. The compound further showed an EC50 in the experiment with K177 cell line [5] (Homo sapiens, K177) of 5000 nM.
`c1cncc(OC[C@H]2CCCN2)c1`: the Ki in experiment [1] was 0.14 nM. The results for the Max in the experiment with K177 cell line [2] and with IMR-32 [3] were 120% and 100%, respectively. Further, the EC50 with IMR-32 [4] is 5800 nM; with K177 cell line [5] (Homo sapiens, K177), 4300 nM.
Turning to `CN1CCC[C@H]1COc1cccnc1` (stereo in doubt; 2a), the affinity in experiment [1] corresponds to a Ki of 0.15 nM. The same compound registered a Max in the experiment on IMR-32 [3] of 100%. The compound further displayed an EC50 in the experiment with K177 cell line [5] (k177) of 750 nM.
Take `Clc1ccc(C2CC3CCC2N3)cn1` (stereo not drawn) [EPIBATIDINE]: the Max in the experiment with IMR-32 [3] and in the experiment on IMR-32 (Homo sapiens) was 156% in each case. Besides, the EC50 in the experiment on IMR-32 [4] came out at 7 nM; in the experiment on K177 cell line [5] (Homo sapiens, K177) it was 17 nM.
For `c1cncc(OC[C@H]2CCN2)c1`, the Max is given as 159% in the experiment with K177 cell line [2] and 116% in the experiment on IMR-32 [3]. For the same compound, the EC50 was found to be 1100 nM in the experiment with IMR-32 [4] and 400 nM in the experiment on K177 cell line [5] (Homo sapiens, K177).

The values are drawn from ChEMBL document CHEMBL1129752, “Novel 3-Pyridyl ethers with subnanomolar affinity for central neuronal nicotinic acetylcholine receptors” (J Med Chem, 1996).
